Calls of active or inactive are those of the source. The calls are words filed in the database; no cut-off is given here.
Columns and labels:
Rattus norvegicus [1] = species on record: Rattus norvegicus; assay: Anti-dynamic allodynic effect in Sprague-Dawley rat CCI model assessed as latency to paw withdrawal after 2.5 hr; format: functional
In short: (§1)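 Rats with sciatic nerve chronic constriction injury (pentobarbital 65 mg/kg i.p. anaesthesia), baseline and day 9 testing, then drug per randomization table. After 10 min acclimatization, affected plantar surface stroked mildly with a cotton-bud; paw lift recorded. n = 4; retested 0.5-2.5 h post-dose.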

Rattus norvegicus [2] = assay: Anti-dynamic allodynia effect in Sprague-Dawley rat SNL model assessed as latency to paw withdrawal 100 mg/kg, ip after 2.5 hrs; format: functional; settings: route intraperitoneal
In short: (§2)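 Left L5 spinal nerve ligation rats, tested preoperatively and 9 days postoperatively, then given 100 mg/kg i.p. (vehicle 30% v/v PEG 400 in water). After 10 min acclimatization, plantar surface of affected paw stroked mildly with a cotton-bud; paw lift response recorded. n = 4; retested 0.5-2.5 h post-dose.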

Rattus norvegicus [3] = species on record: Rattus norvegicus; assay: Anti-dynamic allodynic effect in Sprague-Dawley rat CCI model assessed as latency to paw withdrawal after 1 hr; format: functional; in short: as §1
Mus musculus [4] = assay: Anticonvulsant activity in Swiss Albino mouse at 100 mg/kg, ip after 0.5 hr by scSTY test; format: functional, organism-based; set-up: dose 100 mg/kg
In short: (§3)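 Mice (Swiss, 20-25 g) given i.p. doses of 30, 100 and 300 mg/kg under ADD program protocols, three per group, examined at 0.5 and 4 h in MES, scPTZ, scSTY or scPIC seizure tests. Value is the minimum dose protecting half or more of the mice.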

Mus musculus [5] = assay: Anticonvulsant activity in Swiss Albino mouse at 300 mg/kg, ip after 0.5 hr by scPIC test; format: functional, organism-based; set-up: dose 300 mg/kg; in short: as §3
Rattus norvegicus [6] = assay: Anti-cold allodynia effect in Sprague-Dawley rat SNL model assessed as duration of paw withdrawal 100 mg/kg, ip after 2.5 hrs; format: functional; settings: route intraperitoneal
In short: (§4)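 Left L5 spinal nerve ligation under pentobarbital (65 mg/kg i.p.). Allodynic rats dosed i.p. 100 mg/kg, vehicle 30% v/v PEG 400 in water. Acetone (100-200 µL) misted onto midplantar affected paw after 10 min acclimatization; paw withdrawal duration, mean of three samples at least 3 min apart; n = 4 rats.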

Rattus norvegicus [7] = assay: Anti-cold allodynia effect in Sprague-Dawley rat SNL model assessed as duration of paw withdrawal 100 mg/kg, ip after 1.5 hrs; format: functional; settings: route intraperitoneal; in short: as §4
Mus musculus [8] = assay: Anticonvulsant activity in Swiss Albino mouse at 300 mg/kg, ip after 0.5 hr by MES test; format: functional, organism-based; set-up: dose 300 mg/kg; in short: as §3
Rattus norvegicus [9] = assay: Antihyperalgesic effects in Sprague-Dawley rat SNL model assessed as duration of paw withdrawal at 100 mg/kg, ip after 2.5 hrs, ip; format: functional; settings: route intraperitoneal
In short: (§5)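 L5 SNL rats (n = 4), dosed 100 mg/kg i.p. (vehicle 30% v/v PEG 400 in water). Pin-prick to midplantar ipsilateral left hindpaw; withdrawal duration, mean of three responses; ≥2 s defined abnormal. Mean ± SEM; one-way ANOVA with Bonferroni versus predrug.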

Mus musculus [10] = assay: Neurotoxicity in Swiss Albino mouse at 300 mg/kg, ip after 4 hrs by rotarod test; format: functional, organism-based; set-up: dose 300 mg/kg
In short: (§6)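 Swiss mice (20-25 g) are trained on an accelerating rotorod (10 rpm, 3.2 cm rod), then injected i.p. at 30, 100 or 300 mg/kg, with three per group. Neurotoxicity means failure to keep equilibrium for at least 1 min in each of three trials, checked at 0.5 and 4 h. The value reported is the minimum dose affecting half or more of the mice.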

Mus musculus [11] = assay: Neurotoxicity in Swiss Albino mouse at 300 mg/kg, ip after 0.5 hr by rotarod test; format: functional, organism-based; set-up: dose 300 mg/kg; in short: as §6
Rattus norvegicus [12] = assay: Anti-cold allodynia effect in Sprague-Dawley rat SNL model assessed as duration of paw withdrawal 100 mg/kg, ip after 2 hrs; format: functional; settings: route intraperitoneal; in short: as §4
Mus musculus [13] = assay: Analgesic activity in Swiss Albino mouse assessed as number of acetic acid-induced writhing per 30 min after 100 mg/kg, ip; format: functional; settings: route intraperitoneal
In short: (§7)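 Mice in groups of six dosed i.p. at 100 mg/kg, controls receiving 30% v/v PEG 400 in water. Writhing induced by i.p. 0.1 mL of 3% v/v acetic acid 1 h after drug. Writhes (abdominal stretch with at least one hind limb extended) counted over 30 min; % inhibition calculated. Mean ± SEM, Student's t test.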

Rattus norvegicus [14] = species on record: Rattus norvegicus; assay: Anti-dynamic allodynic effect in Sprague-Dawley rat CCI model assessed as latency to paw withdrawal after 1.5 hr; format: functional; in short: as §1
Rattus norvegicus [15] = assay: Effect on spontaneous pain in Sprague-Dawley rat CCI model assessed as duration of paw withdrawal at 100 mg/kg, ip after 2 hrs; format: functional; settings: route intraperitoneal
In short: (§8)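 Unilateral CCI of sciatic nerve (Bennett and Xie) in Sprague-Dawley rats under i.p. pentobarbital sodium (65 mg/kg). Spontaneous pain is scored over 5 min after 10 min acclimatization, as cumulative time the ipsilateral paw is held off the floor. Paw lifts from locomotion or repositioning are excluded. Drug is given at 100 mg/kg i.p. with 30% v/v PEG 400 vehicle. Mean ± SEM, n = 4, compared with predrug by ANOVA/Bonferroni.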

Rattus norvegicus [16] = assay: Effect on spontaneous pain in Sprague-Dawley rat CCI model assessed as duration of paw withdrawal at 100 mg/kg, ip after 2.5 hrs; format: functional; settings: route intraperitoneal; in short: as §8
Rattus norvegicus [17] = assay: Anti-dynamic allodynia effect in Sprague-Dawley rat SNL model assessed as latency to paw withdrawal 100 mg/kg, ip after 2 hrs; format: functional; settings: route intraperitoneal; in short: as §2
Rattus norvegicus [18] = assay: Antihyperalgesic effects in Sprague-Dawley rat SNL model assessed as duration of paw withdrawal at 100 mg/kg, ip after 1.5 hrs, ip; format: functional; settings: route intraperitoneal; in short: as §5
Rattus norvegicus [19] = assay: Antihyperalgesic effects in Sprague-Dawley rat SNL model assessed as duration of paw withdrawal at 100 mg/kg, ip after 1 hr, ip; format: functional; settings: route intraperitoneal; in short: as §5
Mus musculus [20] = assay: Analgesic activity in Swiss Albino mouse assessed as inhibition of acetic acid-induced writhing responses at 100 mg/kg, ip; format: functional; settings: route intraperitoneal; in short: as §7
Mus musculus [21] = assay: Anticonvulsant activity in Swiss Albino mouse at 300 mg/kg, ip after 4 hrs by MES test; format: functional, organism-based; set-up: dose 300 mg/kg; in short: as §3
Mus musculus [22] = assay: Anticonvulsant activity in Swiss Albino mouse at 300 mg/kg, ip after 0.5 hr by scPTZ test; format: functional, organism-based; set-up: dose 300 mg/kg; in short: as §3
Mus musculus [23] = assay: Anticonvulsant activity in Swiss Albino mouse at 300 mg/kg, ip after 4 hrs by scPIC test; format: functional, organism-based; set-up: dose 300 mg/kg; in short: as §3
Rattus norvegicus [24] = assay: Anti-cold allodynia effect in Sprague-Dawley rat SNL model assessed as duration of paw withdrawal 100 mg/kg, ip after 0.5 hr; format: functional; settings: route intraperitoneal; in short: as §4
Rattus norvegicus [25] = assay: Effect on spontaneous pain in Sprague-Dawley rat CCI model assessed as duration of paw withdrawal at 100 mg/kg, ip after 0.5 hr; format: functional; settings: route intraperitoneal
In short: (§9)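 CCI rats (n = 4) dosed 100 mg/kg i.p. (vehicle 30% v/v PEG 400 in water). After 10 min acclimatization in a cage 5 cm above ground, cumulative time the ipsilateral paw was held off the floor over 5 min recorded, excluding locomotion lifts. Mean ± SEM; ANOVA/Bonferroni versus predrug.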

Rattus norvegicus [26] = assay: Anti-dynamic allodynia effect in Sprague-Dawley rat SNL model assessed as latency to paw withdrawal 100 mg/kg, ip after 1.5 hrs; format: functional; settings: route intraperitoneal; in short: as §2
Mus musculus [27] = assay: Anticonvulsant activity in Swiss Albino mouse at 300 mg/kg, ip after 4 hrs by scSTY test; format: functional, organism-based; set-up: dose 300 mg/kg; in short: as §3
Rattus norvegicus [28] = assay: Anti-cold allodynia effect in Sprague-Dawley rat SNL model assessed as duration of paw withdrawal 100 mg/kg, ip after 1 hrs; format: functional; settings: route intraperitoneal; in short: as §4
Rattus norvegicus [29] = assay: Anti-dynamic allodynia effect in Sprague-Dawley rat SNL model assessed as latency to paw withdrawal 100 mg/kg, ip after 0.5 hr; format: functional; settings: route intraperitoneal; in short: as §2
Rattus norvegicus [30] = assay: Antihyperalgesic effects in Sprague-Dawley rat SNL model assessed as duration of paw withdrawal at 100 mg/kg, ip after 2 hrs, ip; format: functional; settings: route intraperitoneal; in short: as §5
Rattus norvegicus [31] = species on record: Rattus norvegicus; assay: Anti-dynamic allodynic effect in Sprague-Dawley rat CCI model assessed as latency to paw withdrawal after 2 hr; format: functional; in short: as §1
Rattus norvegicus [32] = assay: Anti-dynamic allodynia effect in Sprague-Dawley rat SNL model assessed as latency to paw withdrawal 100 mg/kg, ip after 1 hr; format: functional; settings: route intraperitoneal; in short: as §2
Rattus norvegicus [33] = assay: Antihyperalgesic effects in Sprague-Dawley rat SNL model assessed as duration of paw withdrawal at 100 mg/kg, ip after 0.5 hr, ip; format: functional; settings: route intraperitoneal; in short: as §5
Rattus norvegicus [34] = assay: Effect on spontaneous pain in Sprague-Dawley rat CCI model assessed as duration of paw withdrawal at 100 mg/kg, ip after 1.5 hrs; format: functional; settings: route intraperitoneal; in short: as §8
Rattus norvegicus [35] = species on record: Rattus norvegicus; assay: Anti-dynamic allodynic effect in Sprague-Dawley rat CCI model assessed as latency to paw withdrawal after 0.5 hr; format: functional; in short: as §1
Rattus norvegicus [36] = assay: Effect on spontaneous pain in Sprague-Dawley rat CCI model assessed as duration of paw withdrawal at 100 mg/kg, ip after 1 hr; format: functional; settings: route intraperitoneal; in short: as §9

## C/C(=N\NC(=O)NCCCC(=O)O)c1ccccc1
Rattus norvegicus [1]
  Activity: 14.5 s
Rattus norvegicus [2]
  Activity: 11.88 s
Rattus norvegicus [3]
  Activity: 10.2 s
Mus musculus [4]
  Activity: Active
Mus musculus [5]
  Activity: Active
Rattus norvegicus [6]
  Activity: 4.8 s
Rattus norvegicus [7]
  Activity: 11.7 s
Mus musculus [8]
  Activity: inactive
Rattus norvegicus [9]
  Activity: 17.3 s
Mus musculus [10]
  Activity: inactive
Mus musculus [11]
  Activity: inactive
Rattus norvegicus [12]
  Activity: 10.9 s
Mus musculus [13]
  Activity: 33.7
Rattus norvegicus [14]
  Activity: 13.3 s
Rattus norvegicus [15]
  Activity: 12.9 s
Rattus norvegicus [16]
  Activity: 10.6 s
Rattus norvegicus [17]
  Activity: 12.2 s
Rattus norvegicus [18]
  Activity: 18.7 s
Rattus norvegicus [19]
  Activity: 27.6 s
Mus musculus [20]
  inhibition in vivo at 100 mg/kg: 82%
Mus musculus [21]
  Activity: inactive
Mus musculus [22]
  Activity: inactive
Mus musculus [23]
  Activity: Active
Rattus norvegicus [24]
  Activity: 17.9 s
Rattus norvegicus [25]
  Activity: 13.2 s
Rattus norvegicus [26]
  Activity: 9.2 s
Mus musculus [27]
  Activity: Active
Rattus norvegicus [28]
  Activity: 12.8 s
Rattus norvegicus [29]
  Activity: 8.7 s
Rattus norvegicus [30]
  Activity: 16.7 s
Rattus norvegicus [31]
  Activity: 12.1 s
Rattus norvegicus [32]
  Activity: 7.2 s
Rattus norvegicus [33]
  Activity: 23.2 s
Rattus norvegicus [34]
  Activity: 18.3 s
Rattus norvegicus [35]
  Activity: 14.8 s
Rattus norvegicus [36]
  Activity: 18.8 s
